Measurements: ChEMBL document CHEMBL1124180, “Asymmetric synthesis and properties of the enantiomers of the antibacterial agent 7-(3-aminopyrrolidin-1-yl)-1-(2,4-difluorophenyl)-1,4-dihydro-6- fluoro-4-oxo-1,8-naphthyridine-3-carboxylic acid hydrochloride” (J Med Chem, 1988)

How the values were obtained:
Assay type in all cases: functional
Staphylococcus aureus [1] = test: In vitro activity against Staphylococcus aureus(CMX 553)
Procedure, shortened: (§1)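 MIC determined by agar dilution on brain-heart infusion agar under aerobic conditions.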

Streptococcus pyogenes [2] = test: In vitro activity against Streptococcus pyogenes(930 CONST).; procedure, shortened: as §1
Escherichia coli [3] = test: In vitro activity against Escherichia coli (SS).
Procedure, shortened: (§2)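 MIC for aerobic bacteria, measured on brain-heart infusion agar.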

Clostridium perfringens [4] = test: In vitro activity against Clostridium perfringens (104AT13124)
Cutibacterium acnes = test: In vitro activity against Propionibacterium acnes (132)
Procedure, shortened: (§3)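 MIC determined under anaerobic conditions on Wilkins-Chalgren agar.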

Phocaeicola vulgatus [5] = test: In vitro activity against Bacteroides vulgatus(792); procedure, shortened: as §3
Peptostreptococcus = test: In vitro activity against Peptostreptococcus sp.(TB-11)
Procedure, shortened: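 MIC for anaerobic bacteria, measured on Wilkins-Chalgren agar.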

Staphylococcus aureus [6] = test: In vitro activity against Staphylococcus aureus(45); procedure, shortened: as §1
[7] = system: Bacteroides thetaiotaomicron; test: In vitro activity against Bacteroides thetaiotaomicron (106); procedure, shortened: as §3
Klebsiella pneumoniae = test: In vitro activity against Klebsiella pneumoniae (ATCC 8045).; procedure, shortened: as §1
Finegoldia magna = test: In vitro activity against Peptococcus magnus (ATCC 29328); procedure, shortened: as §3
Bacteroides fragilis [8] = test: In vitro activity against Bacteroides fragilis (105AT25285); procedure, shortened: as §3
Escherichia coli [9] = test: In vitro activity against Escherichia coli (KNK437); procedure, shortened: as §2
Veillonella parvula = test: In vitro activity against Veillonella parvula (ATCC 10790)
Procedure, shortened: (§4)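 Anaerobic MICs measured by agar dilution on Wilkins-Chalgren agar.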

Bacteroides fragilis [10] = test: In vitro activity against Bacteroides fragilis (SFM2906A); procedure, shortened: as §3
[11] = system: Peptostreptococcus anaerobius; test: In vitro activity against Peptostreptococcus anaerobius (ATCC 27337); procedure, shortened: as §3
[12] = system: Bacteroides thetaiotaomicron; test: In vitro activity against Bacteroides thetaiotaomicron (ATCC 29742); procedure, shortened: as §3
Hoylesella loescheii = test: In vitro activity against Bacteroides loescheii (ATCC 15930).; procedure, shortened: as §3
Streptococcus pyogenes [13] = test: In vitro activity against Streptococcus pyogenes (2548 INDUC).; procedure, shortened: as §1
Bacteroides fragilis [14] = test: In vitro activity against Bacteroides fragilis (SFM2929-1); procedure, shortened: as §3
[15] = system: Prevotella melaninogenica; test: In vitro activity against Bacteroides melaninogenicus (ATCC 25845).; procedure, shortened: as §3
Staphylococcus aureus [16] = test: In vitro activity against Staphylococcus aureus(45 RAR2); procedure, shortened: as §1
Escherichia coli [17] = test: In vitro activity against Escherichia coli Juhl; procedure, shortened: as §2
Prevotella bivia = test: In vitro activity against t Bacteroides bivius(B 6140); procedure, shortened: as §4
Pseudomonas aeruginosa [18] = test: In vitro activity against Pseudomonas aeruginosa (A5007).; procedure, shortened: as §1
Bacteroides fragilis [19] = test: In vitro activity against Bacteroides fragilis (UC-2); procedure, shortened: as §3
Escherichia coli [20] = test: In vitro activity against Escherichia coli (DC-2); procedure, shortened: as §2
Phocaeicola vulgatus [21] = test: In vitro activity against Bacteroides vulgatus(SFBC 2375); procedure, shortened: as §3
[22] = system: Staphylococcus epidermidis; test: In vitro activity against Staphylococcus epidermidis (3519); procedure, shortened: as §1
Streptococcus pyogenes [23] = test: In vitro activity against Streptococcus pyogenes (EES61); procedure, shortened: as §1
Burkholderia cepacia = test: In vitro activity against Pseudomonas cepacia (296I); procedure, shortened: as §1
Streptococcus agalactiae = test: In vitro activity against Streptococcus agalactiae (CMX 508).; procedure, shortened: as §1
Clostridium perfringens [24] = test: In vitro activity against Clostridium perfringens (SFBC 2026)
Fusobacterium nucleatum = test: In vitro activity against Fusobacterium nucleatum (ATCC 25586); procedure, shortened: as §3
Clostridioides difficile [25] = test: In vitro activity against Clostridium difficile (ATCC 9689)
Bacteroides fragilis [26] = test: In vitro activity against Bacteroides fragilis (784); procedure, shortened: as §3
Pseudomonas aeruginosa [27] = test: In vitro activity against Pseudomonas aeruginosa (BMH10); procedure, shortened: as §1
Providencia stuartii = test: In vitro activity against Providencia stuartii (CMX 640); procedure, shortened: as §1
[28] = system: Bacteroides thetaiotaomicron; test: In vitro activity against thetaiotaomicron (ATCC 29741); procedure, shortened: as §4
Pseudomonas aeruginosa [29] = test: In vitro activity against Pseudomonas aeruginosa (K799/WT).; procedure, shortened: as §1
Parvimonas micra = test: In vitro activity against Peptostreptococcus micros (ATCC 33270).; procedure, shortened: as §3
Staphylococcus aureus [30] = test: In vitro activity against Staphylococcus aureus(CMX 503A); procedure, shortened: as §1
[31] = system: Peptoniphilus asaccharolyticus; test: In vitro activity against Peptococcus asaccharolyticus (ATCC 14963).; procedure, shortened: as §3
Enterococcus faecium = test: In vitro activity against Enterococcus faecium (ATCC 8043).; procedure, shortened: as §1
[32] = system: Bacteroides thetaiotaomicron; test: In vitro activity against Bacteroides thetaiotaomicron (SFM2975-2); procedure, shortened: as §3
Fusobacterium = test: In vitro activity against Fusobacterium sp.(GS-10); procedure, shortened: as §3
Prevotella disiens = test: In vitro activity against Bacteroides disiens (ATCC 29426); procedure, shortened: as §3
Clostridioides difficile [33] = test: In vitro activity against Clostridium difficile (ATCC 17857)
Staphylococcus aureus [34] = test: In vitro activity against Staphylococcus aureus(ATCC 6538P); procedure, shortened: as §1
Escherichia coli [35] = test: In vitro activity against Escherichia coli (H560); procedure, shortened: as §2
Bacteroides fragilis [36] = test: In vitro activity against Bacteroides fragilis (SFM2975-7); procedure, shortened: as §3
Micrococcus luteus [37] = test: In vitro activity against Micrococcus luteus (ATCC 9341); procedure, shortened: as §1
Clostridium perfringens [38] = test: In vitro activity against Clostridium perfringens (788)
Streptococcus equinus = test: In vitro activity against Streptococcus bovis (A5169).; procedure, shortened: as §1
Klebsiella aerogenes = test: In vitro activity against Enterobacter aerogenes (ATCC 13048).; procedure, shortened: as §1
Micrococcus luteus [39] = test: In vitro activity against Micrococcus luteus (ATCC 4698); procedure, shortened: as §1
Thomasclavelia ramosa = test: In vitro activity against Clostridium romosum (7)
Staphylococcus aureus [40] = test: In vitro activity against Staphylococcus aureus(CMX 686B); procedure, shortened: as §1
Acinetobacter sp. = test: In vitro activity against Acinetobacter sp.(CMX 669).; procedure, shortened: as §1
Staphylococcus aureus [41] = test: In vitro activity against Staphylococcus aureus (A5177); procedure, shortened: as §1

## Cl.N[C@@H]1CCN(c2nc3c(cc2F)c(=O)c(C(=O)O)cn3-c2ccc(F)cc2F)C1
Staphylococcus aureus [1]
  MIC: 0.1 mg/L
Streptococcus pyogenes [2]
  MIC: 0.39 mg/L
Escherichia coli [3]
  MIC: 0.01 mg/L
Clostridium perfringens [4]
  MIC: 0.25 mg/L
Cutibacterium acnes
  MIC: 1 mg/L
Phocaeicola vulgatus [5]
  MIC: 2 mg/L
Peptostreptococcus
  MIC: 0.5 mg/L
Staphylococcus aureus [6]
  MIC: 0.1 mg/L
[7]
  MIC: 8 mg/L
Klebsiella pneumoniae
  MIC: 0.05 mg/L
Finegoldia magna
  MIC: 0.5 mg/L
Bacteroides fragilis [8]
  MIC: 2 mg/L
Escherichia coli [9]
  MIC: 0.39 mg/L
Veillonella parvula
  MIC: 0.5 mg/L
Bacteroides fragilis [10]
  MIC: 2 mg/L
[11]
  MIC: 0.5 mg/L
[12]
  MIC: 8 mg/L
Hoylesella loescheii
  MIC: 4 mg/L
Streptococcus pyogenes [13]
  MIC: 0.2 mg/L
Bacteroides fragilis [14]
  MIC: 2 mg/L
[15]
  MIC: 1 mg/L
Staphylococcus aureus [16]
  MIC: 0.1 mg/L
Escherichia coli [17]
  MIC: 0.05 mg/L
Prevotella bivia
  MIC: 2 mg/L
Pseudomonas aeruginosa [18]
  MIC: 0.39 mg/L
Bacteroides fragilis [19]
  MIC: 2 mg/L
Escherichia coli [20]
  MIC: 0.39 mg/L
Phocaeicola vulgatus [21]
  MIC: 1 mg/L
[22]
  MIC: 0.1 mg/L
Streptococcus pyogenes [23]
  MIC: 0.39 mg/L
Burkholderia cepacia
  MIC: 6.2 mg/L
Streptococcus agalactiae
  MIC: 0.39 mg/L
Clostridium perfringens [24]
  MIC: 0.25 mg/L
Fusobacterium nucleatum
  MIC: 2 mg/L
Clostridioides difficile [25]
  MIC: 4 mg/L
Bacteroides fragilis [26]
  MIC: 2 mg/L
Pseudomonas aeruginosa [27]
  MIC: 0.2 mg/L
Providencia stuartii
  MIC: 1.56 mg/L
[28]
  MIC: 8 mg/L
Pseudomonas aeruginosa [29]
  MIC: 0.39 mg/L
Parvimonas micra
  MIC: 0.12 mg/L
Staphylococcus aureus [30]
  MIC: 0.1 mg/L
[31]
  MIC: 0.25 mg/L
Enterococcus faecium
  MIC: 0.39 mg/L
[32]
  MIC: 4 mg/L
Fusobacterium
  MIC: 2 mg/L
Prevotella disiens
  MIC: 2 mg/L
Clostridioides difficile [33]
  MIC: 4 mg/L
Staphylococcus aureus [34]
  MIC: 0.05 mg/L
Escherichia coli [35]
  MIC: 0.05 mg/L
Bacteroides fragilis [36]
  MIC: 4 mg/L
Micrococcus luteus [37]
  MIC: 3.1 mg/L
Clostridium perfringens [38]
  MIC: 0.25 mg/L
Streptococcus equinus
  MIC: 0.39 mg/L
Klebsiella aerogenes
  MIC: 0.2 mg/L
Micrococcus luteus [39]
  MIC: 1.56 mg/L
Thomasclavelia ramosa
  MIC: 2 mg/L
Staphylococcus aureus [40]
  MIC: 0.05 mg/L
Acinetobacter sp.
  MIC: 0.1 mg/L
Staphylococcus aureus [41]
  MIC: 0.1 mg/L
